For one assay, the system named is hippocampal slices. The assay is described as follows: Effect of BDNF on LTP in hippocampal slices. Set-up: species or system rat. The note with it: control conditions (vehicle-exposed slices); BDNF 30 ng/mL. In a few lines:
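Acute hippocampal slices from male Wistar rats (7-10 weeks) recovered at least 60 min in gassed aCSF at 22°C-24°C, then exposed 3 h at room temperature to vehicle (PBS, pH 7.4). BDNF was tested in separate slices from the same rats. LTP magnitude was the normalized change in mean fEPSP slope 50-60 min post-induction versus the 10 min before induction.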

The next assay deals with hippocampal synaptosomes. The experiment in a line: [3H]Glutamate release from hippocampal synaptosomes, effect of BDNF. Set-up: species or system rat. As to conditions: control conditions; BDNF 30 ng/mL. A digest of the protocol:
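Hippocampal slices from male Wistar rats (7-10 weeks) were exposed 3 h to vehicle (PBS), then synaptosomes were isolated via 45% Percoll in KHR. Synaptosomes (1-2 mg/mL protein) equilibrated 5 min at 37°C in oxygenated aCSF and were loaded with [3H]glutamate, then given two K+ depolarizations. Release was expressed as % of total radioactivity per time point, and internal control curves from the same batch were subtracted. The BDNF effect was the integrated S2 peak area above basal tritium release.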

B1: brain-derived neurotrophic factor (protein, UniProt P23560 19-247, looked up)
Neurotrophic factor BDNF …: APMKEANIRGQGGLAYPGVRTHGTLESVNGPKAGSRGLTSLADTFEHVIEELLDEDQKVRPNEENNKDADLYTSRVMLSSQVPLEPPLLFLLEEYKNYLDAANMSMRVRRHSDPARRGELSVCDSISEWVTAADKKTAVDMSGGTVTVLEKVPVSKGQLKQYFYETKCNPMGYTKEGCRGIDKRHWNSQCRTTQSYVRALTMDSKKRIGWRFIRIDTSCVCTLTIKRGR
Regarding B1, the LTP magnitude result with hippocampal slices is “potentiated”. Also, the “K+-evoked glutamate release” value in the assay with hippocampal synaptosomes was “potentiated”.

For the origin of these results see article PMC11489560 (Molecular Therapy, 2024).
